# Calls of active or inactive are those of the source. No cut-off for these calls is given here.
# Key:
# HEK293T = experiment: Inhibition of TEAD (unknown origin) transfected in HEK293T cells assessed as inhibition of TEAD transcriptional activity at 10 uM measured after 16 hrs by luciferase reporter gene assay; type: cell-based; details: Homo sapiens
# Summary of the method: (§1)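 HEK293T cells transfected with a TEAD luciferase reporter (8xGTIIC-Luciferase) and treated at 10 µM for 16 h. References were dasatinib at 100 nM and MGH-CP1 at 10 µM. β-Galactosidase activity used both to normalize luciferase and to estimate cytotoxicity; viability also checked visually. At least three independent experiments in biological triplicate; Kruskal-Wallis tests.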
# [1] = biological target: T1, Transcriptional enhancer factor TEF-4 (Homo sapiens, UniProt Q15562); experiment: Binding affinity to eGFP-fused human TEAD2 (217 to 447 residues) expressed in CHO-K1 cells by microscale thermophoresis analysis
# Summary of the method: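 MST on GFP-labeled hTEAD2_217-447 in CHO-K1 cell lysate, MST power 40%. hYAP_50-102 used as control binder. Kd determined; triplicate runs on three independent cell cultures, mean ± SD.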
# HEK-293T = experiment: Cytotoxicity against human HEK293T cells transfected with TEAD assessed as reduction of beta-galactosidase activity at 10 uM measured after 16 hrs by luciferase reporter gene assay; type: cell-based; summary of the method: as §1
# [2] = biological target: T1, Transcriptional enhancer factor TEF-4; experiment: Binding affinity to external surface of N-terminal His6-tagged human TEAD2 (217 to 447 residues) expressed in Escherichia coli BL21(DE3) assessed as melting temperature by Nano Differential scanning fluorometry
# Summary of the method: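 Thermal stability of hTEAD2_217-447 measured by NanoDSF, which reads intrinsic aromatic-residue fluorescence, with and without ligand.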
# [3] = Inhibition of TEAD (unknown origin) transfected in HEK293T cells assessed as inhibition of TEAD transcriptional activity measured after 16 hrs by luciferase reporter gene assay; type: cell-based; details: Homo sapiens, HEK-293T
# Summary of the method: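 HEK293T cells transfected with the 8xGTIIC-Luciferase TEAD reporter. Dose-response curves used to derive IC50, with luciferase normalized to β-galactosidase.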
# MDA-MB-231 [4] = experiment: Inhibition of YAP/TAZ-TEAD interaction in human MDA-MB-231 cells assessed as reduction in AXL protein expression at 10 uM measured after 48 hrs by western blot analysis; type: cell-based
# Summary of the method: (§2)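 MDA-MB-231 cells grown in DMEM with 0.2% heat-inactivated FBS and 2 mM L-glutamine, and exposed to 10 µM for 48 h, with dasatinib at 100 nM as control. Total extracts prepared in RIPA-based buffer with protease/phosphatase inhibitors, then Western blot. At least three independent experiments in biological triplicate.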
# MDA-MB-231 [5] = experiment: Inhibition of YAP/TAZ-TEAD interaction in human MDA-MB-231 cells assessed as reduction in CTGF protein expression at 10 uM measured after 48 hrs by western blot analysis; type: cell-based; summary of the method: as §2
# MDA-MB-231 [6] = experiment: Inhibition of YAP/TAZ-TEAD interaction in human MDA-MB-231 cells assessed as reduction in Cyr61 protein expression at 10 uM measured after 48 hrs by western blot analysis; type: cell-based; summary of the method: as §2
# MDA-MB-231 [7] = experiment: Inhibition of YAP/TAZ-TEAD interaction in human MDA-MB-231 cells assessed as reduction in Survivin protein expression at 10 uM measured after 48 hrs by western blot analysis; type: cell-based; summary of the method: as §2
# MDA-MB-231 [8] = experiment: Inhibition of YAP/TAZ-TEAD interaction in human MDA-MB-231 cells assessed as reduction in AXL mRNA expression at 10 uM measured after 24 hrs by qRT-PCR analysis; type: cell-based
# Summary of the method: (§3)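 MDA-MB-231 cells exposed to 10 µM for 24 h, with DMSO and dasatinib (100 nM) as controls. Total RNA purified, integrity checked on agarose gel. RT-qPCR with gene-specific primers; relative expression by 2^-ΔΔCt normalized to MAN2B1. At least triplicates; Kruskal-Wallis tests.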
# MDA-MB-231 [9] = experiment: Inhibition of YAP/TAZ-TEAD interaction in human MDA-MB-231 cells assessed as reduction in CTGF mRNA expression at 10 uM measured after 24 hrs by qRT-PCR analysis; type: cell-based; summary of the method: as §3
# MDA-MB-231 [10] = experiment: Inhibition of YAP/TAZ-TEAD interaction in human MDA-MB-231 cells assessed as reduction in Cyr61 mRNA expression at 10 uM measured after 24 hrs by qRT-PCR analysis; type: cell-based; summary of the method: as §3
# MDA-MB-231 [11] = experiment: Antiproliferative activity against human MDA-MB-231 cells assessed as reduction in cell proliferation at 5 uM measured after 48 hrs by IncuCyte live-cell imaging assay; type: functional
# Summary of the method: (§4)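 MDA-MB-231 cells plated in triplicate at low density (2.5 × 10³ cells/well) in low serum (0.2%). Test agent added at several concentrations 24 h after plating. Cell number tracked by live-cell imaging every 3 h for up to 72 h; independent triplicates, mean ± SD, n = 3.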
# MDA-MB-231 [12] = experiment: Antiproliferative activity against human MDA-MB-231 cells assessed as reduction in cell proliferation at 10 uM measured after 48 hrs by IncuCyte live-cell imaging assay; type: functional; summary of the method: as §4
# HeLa [13] = experiment: Inhibition of YAP/TAZ-TEAD interaction in human HeLa cells assessed as reduction in AXL protein expression at 10 uM measured after 48 hrs by western blot analysis; type: cell-based
# HeLa [14] = experiment: Inhibition of YAP/TAZ-TEAD interaction in human HeLa cells assessed as reduction in CTGF protein expression at 10 uM measured after 48 hrs by western blot analysis; type: cell-based
# HeLa [15] = experiment: Inhibition of YAP/TAZ-TEAD interaction in human HeLa cells assessed as reduction in Cyr61 protein expression at 10 uM measured after 48 hrs by western blot analysis; type: cell-based
# HeLa [16] = experiment: Inhibition of YAP/TAZ-TEAD interaction in human HeLa cells assessed as reduction in Survivin protein expression at 10 uM measured after 48 hrs by western blot analysis; type: cell-based
# HeLa [17] = experiment: Inhibition of YAP/TAZ-TEAD interaction in human HeLa cells assessed as reduction in AXL mRNA expression at 10 uM measured after 24 hrs by qRT-PCR analysis; type: cell-based
# HeLa [18] = experiment: Inhibition of YAP/TAZ-TEAD interaction in human HeLa cells assessed as reduction in CTGF mRNA expression at 10 uM measured after 24 hrs by qRT-PCR analysis; type: cell-based
# HeLa [19] = experiment: Inhibition of YAP/TAZ-TEAD interaction in human HeLa cells assessed as reduction in Cyr61 mRNA expression at 10 uM measured after 24 hrs by qRT-PCR analysis; type: cell-based
# SH-SY5Y [20] = experiment: Effect on AXL protein expression in human SH-SY5Y cells lacking YAP/TAZ expression at 10 uM measured after 48 hrs by western blot analysis; type: functional, cell-based
# SH-SY5Y [21] = experiment: Effect on CTGF protein expression in human SH-SY5Y cells lacking YAP/TAZ expression at 10 uM measured after 48 hrs by western blot analysis; type: functional, cell-based
# SH-SY5Y [22] = experiment: Effect on Cyr61 protein expression in human SH-SY5Y cells lacking YAP/TAZ expression at 10 uM measured after 48 hrs by western blot analysis; type: functional, cell-based
# SH-SY5Y [23] = experiment: Effect on Survivin protein expression in human SH-SY5Y cells lacking YAP/TAZ expression at 10 uM measured after 48 hrs by western blot analysis; type: functional, cell-based
# SH-SY5Y [24] = experiment: Effect on AXL mRNA expression in human SH-SY5Y cells lacking YAP/TAZ expression at 10 uM measured after 24 hrs by qRT-PCR analysis; type: functional, cell-based
# SH-SY5Y [25] = experiment: Effect on CTGF mRNA expression in human SH-SY5Y cells lacking YAP/TAZ expression at 10 uM measured after 24 hrs by qRT-PCR analysis; type: functional, cell-based
# SH-SY5Y [26] = experiment: Effect on Cyr61 mRNA expression in human SH-SY5Y cells lacking YAP/TAZ expression at 10 uM measured after 24 hrs by qRT-PCR analysis; type: functional, cell-based
# [27] = Inhibition of TEAD (unknown origin) transfected in HEK293T cells assessed as inhibition of TEAD transcriptional activity measured after 24 hrs by luciferase reporter gene assay; type: cell-based; details: Homo sapiens, HEK-293T
# [28] = Inhibition of TEAD4/Yap1 (unknown origin) interaction measured after 24 hrs by fluorescence polarization assay; set-up: species or system Homo sapiens
# T1 sequence (Q15562 whole entry, the tested form may be a part): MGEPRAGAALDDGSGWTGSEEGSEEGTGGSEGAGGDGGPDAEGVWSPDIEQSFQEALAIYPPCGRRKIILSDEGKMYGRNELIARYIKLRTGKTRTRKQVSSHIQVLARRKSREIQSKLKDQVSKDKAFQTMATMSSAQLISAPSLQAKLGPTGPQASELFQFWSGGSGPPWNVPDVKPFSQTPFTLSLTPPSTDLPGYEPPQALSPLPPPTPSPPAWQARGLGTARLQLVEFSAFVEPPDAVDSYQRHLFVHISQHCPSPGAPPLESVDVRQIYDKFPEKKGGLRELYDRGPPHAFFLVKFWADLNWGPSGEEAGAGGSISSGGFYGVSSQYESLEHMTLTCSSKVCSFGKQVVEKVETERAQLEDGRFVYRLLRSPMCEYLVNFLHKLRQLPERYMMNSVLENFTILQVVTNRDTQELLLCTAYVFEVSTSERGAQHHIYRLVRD
smiles,measurement,setting,value
O=C(O)CCCn1cc(C(=O)NCCc2ccccc2)c(-c2ccc(Cl)c(Cl)c2)n1,inhibition,HEK293T,inactive
O=C(O)CCCn1cc(C(=O)NCc2ccccc2)c(-c2ccc(Cl)c(Cl)c2)n1,Kd,[1],4.6 µM
same,inhibition,HEK293T,inactive
CCOC(=O)c1cn(CCCN)nc1-c1ccc(Cl)c(Cl)c1,inhibition,HEK293T,Active
NCCCCn1cc(C(=O)NCCc2ccccc2)c(-c2ccc(Cl)c(Cl)c2)n1,Activity,HEK-293T,Toxic
NCCCn1cc(C(=O)NCc2ccccc2)c(-c2ccc(Cl)c(Cl)c2)n1,Activity,HEK-293T,Toxic
O=C(O)c1cccnc1Nc1cccc(C(F)(F)F)c1,Tm,[2],50.3 °C
NCCCCn1cc(C(=O)NCc2ccccc2)c(-c2ccc(Cl)c(Cl)c2)n1,Activity,HEK-293T,Toxic
NCCCn1cc(C(=O)NCCc2ccccc2)c(-c2ccc(Cl)c(Cl)c2)n1,Activity,HEK-293T,Toxic
O=C(O)CCn1cc(C(=O)NCc2ccccc2)c(-c2ccc(Cl)c(Cl)c2)n1,inhibition,HEK293T,inactive
CCOC(=O)c1cn(CCCCN)nc1-c1ccc(Cl)c(Cl)c1,Kd,[1],35 µM
same,inhibition,HEK293T,Active
same,IC50,[3],4.5 µM
same,inhibition,MDA-MB-231 [4],Active
same,inhibition,MDA-MB-231 [5],Active
same,inhibition,MDA-MB-231 [6],Active
same,inhibition,MDA-MB-231 [7],Active
same,inhibition,MDA-MB-231 [8],Active
same,inhibition,MDA-MB-231 [9],Active
same,inhibition,MDA-MB-231 [10],Active
same,inhibition at 5 µM,MDA-MB-231 [11],40%
same,inhibition at 10 µM,MDA-MB-231 [12],60%
same,inhibition,HeLa [13],Active
same,inhibition,HeLa [14],Active
same,inhibition,HeLa [15],Active
same,inhibition,HeLa [16],Active
same,inhibition,HeLa [17],Active
same,inhibition,HeLa [18],Active
same,inhibition,HeLa [19],Active
same,Activity,SH-SY5Y [20],inactive
same,Activity,SH-SY5Y [21],inactive
same,Activity,SH-SY5Y [22],inactive
same,Activity,SH-SY5Y [23],inactive
same,Activity,SH-SY5Y [24],inactive
same,Activity,SH-SY5Y [25],inactive
same,Activity,SH-SY5Y [26],inactive
Nc1nonc1-n1nnc(C(=O)N/N=C2\C(=O)Nc3ccccc32)c1-c1ccc(Cl)c(Cl)c1,IC50,[27],6.5 µM
O=C(CCl)c1ccccc1Nc1cccc(C(F)(F)F)c1,EC50,[28],5.9 µM
O=C(O)CCn1cc(C(=O)NCCc2ccccc2)c(-c2ccc(Cl)c(Cl)c2)n1,Kd,[1],5.1 µM
same,inhibition,HEK293T,inactive
COc1ccc2c(c1)/C(=N/NC(=O)c1nnn(-c3ccccc3N)c1-c1ccc(Cl)c(Cl)c1)C(=O)N2,IC50,[27],1.7 µM
NCCn1cc(C(=O)NCc2ccccc2)c(-c2ccc(Cl)c(Cl)c2)n1,Activity,HEK-293T,Toxic

# Reference: ChEMBL document CHEMBL5032518, “Discovery of a cryptic site at the interface 2 of TEAD - Towards a new family of YAP/TAZ-TEAD inhibitors” (Eur J Med Chem, 2021)
